High-throughput results (PubChem BioAssay)
SENP1 FRET inh: blocks the human SENP1 SUMO protease catalytic domain | Q9P0U3 | recombinant SENP1 catalytic domain, CyPet-SUMO1-YPet FRET cleavage | inhibition, % at 10 µM | 360,000 compounds, 0.21% hits | AID 624204;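 active means inhibition at least 30% at 10 µM, raw YFP signal under a set limit, fluorescence ratio 0.5 to 1.5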;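 further: 0% = enzyme with DMSO and 100% = no enzyme wells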
Target sequence (Q9P0U3 419-644 limits assumed): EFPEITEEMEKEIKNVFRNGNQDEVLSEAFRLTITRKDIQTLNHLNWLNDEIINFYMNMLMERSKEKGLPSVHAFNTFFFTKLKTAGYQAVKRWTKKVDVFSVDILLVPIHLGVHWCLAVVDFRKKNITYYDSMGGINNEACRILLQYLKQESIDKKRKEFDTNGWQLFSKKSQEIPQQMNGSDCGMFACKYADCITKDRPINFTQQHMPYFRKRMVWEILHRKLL
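Assay system – human recombinant His6-tagged SENP1 catalytic domain enzyme · Input – SENP1 enzyme, 20 pM final · Buffer or medium – Tris pH 8 buffer plus EDTA, NaCl, BME, BSA, NP40, catalase · Schedule – 50 min reaction at room temperature · Technique – FRET read of cyan and yellow fluorescence · Control set – no-enzyme wells low, DMSO-plus-enzyme wells high control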
SENP7 inh: blocks the human protease SENP7; Q9BQF6; AID 434973; recombinant SENP7, Z-RLRGG-aminoluciferin luminescence, 40 min; 330,000 compounds, 1.5% hits; inhibition, % at 5 µM;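 active means inhibition above about 50% at the single test dose, limit read from the data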;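 further: plate controls were DMSO with enzyme for no effect and no enzyme buffer wells for full effect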
Target sequence (Q9BQF6 706-1050 limits assumed): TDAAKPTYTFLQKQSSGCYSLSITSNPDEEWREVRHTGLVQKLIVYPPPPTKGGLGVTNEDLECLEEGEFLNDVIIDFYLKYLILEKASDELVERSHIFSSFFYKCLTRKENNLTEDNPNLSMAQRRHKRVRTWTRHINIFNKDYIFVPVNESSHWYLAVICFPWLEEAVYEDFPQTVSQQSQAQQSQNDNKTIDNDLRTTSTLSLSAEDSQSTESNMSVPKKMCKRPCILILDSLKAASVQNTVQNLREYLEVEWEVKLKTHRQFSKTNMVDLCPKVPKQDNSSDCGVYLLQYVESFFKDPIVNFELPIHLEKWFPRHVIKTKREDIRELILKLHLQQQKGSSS
SENP8 block-1: inhibitors of human SENP8 protease | inhibition, % at 20 µM | AID 602440 | recombinant SENP8, Nedd8 substrate fluorescence | 360,000 compounds, 0.64% hits; in the data active means inhibition mostly above about 40%, no sharp cut-off; inactive means mostly below about 27%
SENP6 inh: SENP6 protease inhibition; Q9GZR1; Recombinant SENP6 catalytic domain, aminoluciferin luminescence; inhibition, % at 10 µM; 330,000 compounds, 1.8% hits;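 active means inhibition above about 50% at the single tested dose, limit read from the data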;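 further: plate controls were DMSO wells with enzyme for no effect and DMSO wells lacking enzyme for full effect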
SENP8 block-2: blocks the human protease SENP8; purified SENP8, Z-RLRGG-aminoluciferin cleavage, luminescence; inhibition, % at 10 µM; 330,000 compounds, 1.2% hits; AID 2540; in the data active means inhibition above about 50%
SENP8 conf: confirmation of human SENP8 protease inhibitors; shares compounds with SENP7 inh; inhibition, % at 12.5 µM; 6,200 compounds, 40% hits; AID 488912; Recombinant SENP8, Z-RLRGG-aminoluciferin luminescence, 60 min;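 active means mean inhibition across replicates above about 50%, limit read from the data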
SENP6 confirm: human SENP6 inhibition, confirmed. shares compounds with SENP7 inh. recombinant SENP6, Z-RLRGG-aminoluciferin luminescence. inhibition, % at 12.5 µM. 6,200 compounds, 58% hits. AID 488915
SENP7 conf: confirmation of human SENP7 protease inhibitors | 6,200 compounds, 69% hits | recombinant SENP7, Z-RLRGG-aminoluciferin luminescence, 40 min | AID 488917 | shares compounds with SENP7 inh | inhibition, % at 12.5 µM
Casp3 select: inhibits human caspase-3 in SENP selectivity test. shares compounds with SENP7 inh. purified caspase-3, Z-DEVD-aminoluciferin luminescence, 60 min. inhibition, % at 12.5 µM. 6,200 compounds, 60% hits. AID 488918;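 active means mean inhibition above about 50%, limit read from the data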;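 further: plate controls were enzyme with DMSO for no effect and wells without caspase-3 for full effect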
SENP luc ctr: luminescence interference (SENP counter-screen) | inhibition, % at 12.5 µM | Pre-incubated SENP8/Z-RLRGG-aminoluciferin, luciferase luminescence interference | 6,200 compounds, 39% hits | shares compounds with SENP7 inh;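 active means mean inhibition above about 50% when retested at one dose, limit read from the data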;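 further: plate controls were DMSO wells with completed reaction for no effect and substrate without enzyme for full effect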
* marks the source's active call; other numbers are inactive results. An excerpt weighted towards active compounds, which were near 2.5% of everything screened.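 How the source made its calls, unless noted: active means mean inhibition above about 50% in the one-dose retest (limit read from the data); inactive means the rest.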

Results for C/C(=N\OC(=O)c1ccc(Cl)c(Cl)c1)c1sc(C)nc1C ?
SENP1 FRET inh: 2; SENP7 inh: 49; SENP8 block-1: 19; SENP6 inh: 51*; SENP8 block-2: 29; SENP8 conf: 22; SENP6 confirm: 17; SENP7 conf: 33; Casp3 select: 35; SENP luc ctr: 3

Results for Cc1oc(-c2ccc(Cl)cc2)cc1C(=O)O ?
SENP1 FRET inh: -3; SENP7 inh: 94*; SENP8 block-1: 4; SENP6 inh: 96*; SENP8 block-2: 97*; SENP8 conf: 99*; SENP6 confirm: 100*; SENP7 conf: 102*; Casp3 select: 92*; SENP luc ctr: 91*

Results for Nc1ccc(-n2c(N)c(C(=O)NCc3ccc4c(c3)OCO4)c3nc4ccccc4nc32)cc1 ?
SENP1 FRET inh: -63; SENP7 inh: 2; SENP8 block-1: -406; SENP6 inh: 8; SENP8 block-2: 2

Results for CCN(C(=O)c1cccnc1SC)C12CC3CC(CC(C3)C1)C2 ?
SENP1 FRET inh: 0; SENP7 inh: 11; SENP8 block-1: 15; SENP6 inh: 2; SENP8 block-2: 1

How did CCCC1=NN(c2ccc([N+](=O)[O-])cc2)C(=O)/C1=C\N(C)C do in these assays?
SENP1 FRET inh: 3; SENP7 inh: 96*; SENP8 block-1: 52*; SENP6 inh: 95*; SENP8 block-2: 95*; SENP8 conf: 97*; SENP6 confirm: 97*; SENP7 conf: 102*; Casp3 select: 97*; SENP luc ctr: 97*

What do the screens show for `O=C(Nc1cccs1)Nc1ccccc1Br`?
SENP1 FRET inh: -1; SENP7 inh: 40; SENP8 block-1: 5; SENP6 inh: 50*; SENP8 block-2: 22; SENP8 conf: 31; SENP6 confirm: 46; SENP7 conf: 75*; Casp3 select: 41; SENP luc ctr: 17

How did Cc1cc(C(=O)Nc2nc3ccc(Cl)cc3s2)nn1C do in these assays?
SENP1 FRET inh: -1; SENP7 inh: 48; SENP8 block-1: -8; SENP6 inh: -7; SENP8 block-2: -4

How did Cc1ccc(O)c(NC(=O)c2ccc3c(c2)C(=O)N(CC(C)C)C3=O)c1 do in these assays?
SENP1 FRET inh: 0; SENP7 inh: 32; SENP8 block-1: 17; SENP6 inh: -3; SENP8 block-2: 1

Results for COc1ccccc1/C=C/C(=O)Nc1ccc2c(c1)OCCO2 ?
SENP1 FRET inh: 0; SENP7 inh: 60*; SENP8 block-1: 4; SENP6 inh: 67*; SENP8 block-2: 52*; SENP8 conf: 68*; SENP6 confirm: 66*; SENP7 conf: 86*; Casp3 select: 49; SENP luc ctr: 63*

What do the screens show for `O=C(Nc1sc2c(c1C(=O)O)CCC2)c1ccco1`?
SENP1 FRET inh: 1; SENP7 inh: 91*; SENP8 block-1: -81; SENP6 inh: 97*; SENP8 block-2: 91*; SENP8 conf: 94*; SENP6 confirm: 94*; SENP7 conf: 101*; Casp3 select: 96*; SENP luc ctr: 93*

Results for O=C(OC1CCCCC1=O)c1cc(Cl)ccc1[N+](=O)[O-] (stereo unspecified) ?
SENP1 FRET inh: 3; SENP7 inh: 6; SENP8 block-1: 13; SENP6 inh: -1; SENP8 block-2: 4

Results for O=C(CN1C(=O)C2(OCCCO2)c2ccccc21)NCc1ccccc1 ?
SENP1 FRET inh: 2; SENP7 inh: 52*; SENP8 block-1: 5; SENP6 inh: -16; SENP8 block-2: -4; SENP8 conf: -8; SENP6 confirm: -4; SENP7 conf: -8; Casp3 select: 4; SENP luc ctr: 1

What do the screens show for `c1ccc(CNC2CC3CCC2C3)cc1` (stereo unspecified)?
SENP1 FRET inh: 1; SENP8 block-1: 1

How did Cc1ccc2cc(NC(=O)c3ccccc3)ccc2n1 do in these assays?
SENP1 FRET inh: 2; SENP7 inh: 64*; SENP8 block-1: 3; SENP6 inh: 62*; SENP8 block-2: 53*; SENP8 conf: 8; SENP6 confirm: 43; SENP7 conf: 81*; Casp3 select: 74*; SENP luc ctr: 63*

How did CCCOc1ccc(/C=N/NC(=O)C(=O)Nc2ccccn2)cc1 do in these assays?
SENP1 FRET inh: -1; SENP7 inh: 7; SENP8 block-1: -22; SENP6 inh: 16; SENP8 block-2: -2

Results for CC(OC(=O)C1CCCCC1)C(=O)Nc1ccc(S(N)(=O)=O)cc1 (stereo unspecified) ?
SENP1 FRET inh: 5; SENP7 inh: 2; SENP8 block-1: 13; SENP6 inh: 10; SENP8 block-2: 1

How did COc1cccc(-c2ccc(-c3noc(-c4cccs4)n3)c(OC)n2)c1 do in these assays?
SENP1 FRET inh: 0; SENP7 inh: -3; SENP8 block-1: -464; SENP6 inh: -23; SENP8 block-2: 3

What do the screens show for `Cc1nn2cc(-c3ncc(C(F)(F)F)cc3Cl)cnc2c1Br`?
SENP1 FRET inh: 1; SENP7 inh: 90*; SENP8 block-1: -13; SENP6 inh: 83*; SENP8 block-2: 76*; SENP8 conf: 61*; SENP6 confirm: 60*; SENP7 conf: 28; Casp3 select: 40; SENP luc ctr: 20

How did CCOC(=O)c1ccc(NC(=O)NCCc2cnc[nH]2)cc1 do in these assays?
SENP1 FRET inh: 1; SENP7 inh: 9; SENP8 block-1: 6; SENP6 inh: -10; SENP8 block-2: -14

Results for CCCCn1c(=O)c(CCC(=O)OCC(=O)NCc2ccc(OC)c(OC)c2)nc2ccccc21 ?
SENP1 FRET inh: -1; SENP7 inh: -2; SENP8 block-1: -39; SENP6 inh: -20; SENP8 block-2: 7

Results for O=C1NC2NC(=O)N(C(Cc3ccccc3)C(=O)O)C2N1 (stereo unspecified) ?
SENP1 FRET inh: 4; SENP7 inh: 5; SENP8 block-1: 17; SENP6 inh: 60*; SENP8 block-2: 2; SENP8 conf: -26; SENP6 confirm: -24; SENP7 conf: -11; Casp3 select: -6; SENP luc ctr: -8
